# Data taken from ChEMBL document CHEMBL1268974, “Synthesis and antitumour activity of glycyrrhetinic acid derivatives” (Bioorg Med Chem, 2010).
# Active and inactive are the calls of the source. The calls are words filed in the database; no cut-off is given here.
# How the values were obtained:
# A549 [1] = assay: Induction of apoptosis in human A549 cells at IC90 concentration after 24 to 48 hrs using acridine orange/ethidium bromide dye by fluorescence microscopic analysis; type: functional, cell-based
# How it was run: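 About 500,000 cells were seeded in flasks and grown for 24 h, then the medium was replaced with compound-containing medium. After 24–48 h, floating cells in the supernatant were pelleted, washed and resuspended in PBS, mixed with acridine orange/ethidium bromide and examined by fluorescence microscopy. Green nuclear fluorescence was scored as apoptotic and red nuclei as necrotic.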
# A2780 (Homo sapiens) = assay: Induction of apoptosis in human A2780 cells assessed as DNA ladder formation at IC90 concentration after 24 hrs by agarose gel electrophoresis
# [2] = Cytotoxicity against human 518A2 cells after 96 hrs by SRB assay; type: functional, cell-based; conditions: 518A2, 96 h
# HCT-8 = assay: Cytotoxicity against human HCT8 cells after 96 hrs by SRB assay; type: functional, cell-based; conditions: HCT-8, 96 h
# A549 [3] = assay: Cytotoxicity against human A549 cells after 96 hrs by SRB assay; type: functional, cell-based; conditions: Homo sapiens, A549, 96 h
# A-431 = assay: Cytotoxicity against human A431 cells after 96 hrs by SRB assay; type: functional, cell-based; conditions: A-431, 96 h
# FaDu = assay: Cytotoxicity against human FADU cells after 96 hrs by SRB assay; type: functional, cell-based
# SW-1736 = assay: Cytotoxicity against human SW1736 cells after 96 hrs by SRB assay; type: functional, cell-based; conditions: Homo sapiens, SW-1736, 96 h
# HT-29 = assay: Cytotoxicity against human HT-29 cells after 96 hrs by SRB assay; type: functional, cell-based; conditions: HT-29, 96 h
# HCT-116 = assay: Cytotoxicity against human HCT116 cells after 96 hrs by SRB assay; type: functional, cell-based; conditions: HCT-116, 96 h
# A2780 = assay: Cytotoxicity against human A2780 cells after 96 hrs by SRB assay; type: functional, cell-based; conditions: Homo sapiens, A2780, 96 h
# MCF7 = assay: Cytotoxicity against human MCF7 cells after 96 hrs by SRB assay; type: functional, cell-based; conditions: Homo sapiens, MCF7, 96 h
# 8505C = assay: Cytotoxicity against human 8505C cells after 96 hrs by SRB assay; type: functional, cell-based; conditions: Homo sapiens, 8505C, 96 h
# [4] = Cytotoxicity against human Lipo cells after 96 hrs by SRB assay; type: functional, cell-based; conditions: Homo sapiens, Lipo, 96 h
# [5] = Cytotoxicity against mouse NIH/3T3 cells after 96 hrs by SRB assay; type: cell-based; conditions: NIH3T3, 96 h
# [6] = Cytotoxicity against human A253 cells after 96 hrs by SRB assay; type: functional, cell-based; conditions: Homo sapiens, A253, 96 h
# SW480 = assay: Cytotoxicity against human SW480 cells after 96 hrs by SRB assay; type: functional, cell-based; conditions: SW480, 96 h
# DLD-1 = assay: Cytotoxicity against human DLD1 cells after 96 hrs by SRB assay; type: functional, cell-based; conditions: Homo sapiens, DLD-1, 96 h
Compound,Activity (A549 [1]),Activity (A2780 (Homo sapiens)),IC50 [2],IC50 (HCT-8),IC50 (A549 [3]),IC50 (A-431),IC50 (FaDu),IC50 (SW-1736),IC50 (HT-29),IC50 (HCT-116),IC50 (A2780),IC50 (MCF7),IC50 (8505C),IC50 [4],IC50 [5],IC50 [6],IC50 (SW480),IC50 (DLD-1)
COC(=O)[C@@]1(C)CC[C@]2(C)CC[C@]3(C)C(=CC(=O)[C@@H]4[C@@]5(C)CC[C@H](OC(=O)CCN)C(C)(C)[C@@H]5CC[C@]43C)[C@@H]2C1,Active,Active,–,–,–,–,–,–,–,–,–,–,–,–,–,–,–,–
COC(=O)[C@@]1(C)CC[C@]2(C)CC[C@]3(C)C(=CC(=O)[C@@H]4[C@@]5(C)CC[C@H](OC(=O)CN)C(C)(C)[C@@H]5CC[C@]43C)[C@@H]2C1,Active,–,–,–,–,–,–,–,–,–,–,–,–,–,–,–,–,–
CCOC(=O)[C@@]1(C)CC[C@]2(C)CC[C@]3(C)C(=CC(=O)[C@@H]4[C@@]5(C)CC[C@H](O)C(C)(C)[C@@H]5CC[C@]43C)[C@@H]2C1,–,–,25.2 µM,43.4 µM,22.7 µM,23.4 µM,23.8 µM,13.4 µM,22.1 µM,21.6 µM,27 µM,18.6 µM,24.6 µM,27.7 µM,23.7 µM,25 µM,19.1 µM,28.1 µM
CC(C)OC(=O)[C@@]1(C)CC[C@]2(C)CC[C@]3(C)C(=CC(=O)[C@@H]4[C@@]5(C)CC[C@H](OC(=O)[C@@H](C)N)C(C)(C)[C@@H]5CC[C@]43C)[C@@H]2C1,Active,–,5.48 µM,3.32 µM,3.17 µM,3.11 µM,5.48 µM,3.46 µM,3.47 µM,4.82 µM,1.7 µM,3.52 µM,3.51 µM,4.73 µM,–,3.5 µM,3.47 µM,5.67 µM
CC(C)OC(=O)[C@@]1(C)CC[C@]2(C)CC[C@]3(C)C(=CC(=O)[C@@H]4[C@@]5(C)CC[C@H](O)C(C)(C)[C@@H]5CC[C@]43C)[C@@H]2C1,–,–,18.2 µM,24.1 µM,14.4 µM,32 µM,14.4 µM,12.8 µM,16 µM,26.4 µM,24.9 µM,16 µM,14.2 µM,15.9 µM,32.4 µM,15.8 µM,15.3 µM,27.6 µM
CC1(C)[C@@H](O)CC[C@]2(C)[C@H]3C(=O)C=C4[C@@H]5C[C@@](C)(C(=O)O)CC[C@]5(C)CC[C@@]4(C)[C@]3(C)CC[C@@H]12 [ENOXOLONE],Active,–,83.9 µM,78.9 µM,82.8 µM,79.6 µM,84.5 µM,76.9 µM,80.1 µM,78.8 µM,74.6 µM,84.7 µM,86.5 µM,81.4 µM,18.5 µM,80.8 µM,86.8 µM,81.2 µM
CC1(C)[C@@H](O)CC[C@]2(C)[C@H]3C(=O)C=C4[C@@H]5C[C@@](C)(C(=O)OCc6ccccc6)CC[C@]5(C)CC[C@@]4(C)[C@]3(C)CC[C@@H]12,–,–,18.2 µM,25.2 µM,6.15 µM,23.6 µM,5.48 µM,2.74 µM,11.5 µM,20.6 µM,20.3 µM,13.5 µM,8.1 µM,11.5 µM,21 µM,10.7 µM,6.17 µM,22.7 µM
COC(=O)[C@@]1(C)CC[C@]2(C)CC[C@]3(C)C(=CC(=O)[C@@H]4[C@@]5(C)CC[C@H](OC(=O)[C@H](C)N)C(C)(C)[C@@H]5CC[C@]43C)[C@@H]2C1 [listing 1 of 2 here],Active,–,–,–,–,–,–,–,–,–,–,–,–,–,–,–,–,–
COC(=O)[C@@]1(C)CC[C@]2(C)CC[C@]3(C)C(=CC(=O)[C@@H]4[C@@]5(C)CC[C@H](OC(=O)[C@@H](C)N)C(C)(C)[C@@H]5CC[C@]43C)[C@@H]2C1,–,–,2.26 µM,2.26 µM,2.26 µM,2.36 µM,2.25 µM,2.25 µM,2.8 µM,2.25 µM,2.24 µM,2.25 µM,2.92 µM,3.56 µM,–,2.26 µM,3.52 µM,3.35 µM
COC(=O)[C@@]1(C)CC[C@]2(C)CC[C@]3(C)C(=CC(=O)[C@@H]4[C@@]5(C)CC[C@H](OC(=O)[C@H](C)N)C(C)(C)[C@@H]5CC[C@]43C)[C@@H]2C1 [listing 2 of 2 here],–,–,3.54 µM,2.8 µM,2.77 µM,3.48 µM,4.52 µM,3.22 µM,2.87 µM,2.74 µM,2.98 µM,3.54 µM,4.31 µM,4.3 µM,–,3.61 µM,3.52 µM,4.49 µM
COC(=O)[C@@]1(C)CC[C@]2(C)CC[C@]3(C)C(=CC(=O)[C@@H]4[C@@]5(C)CC[C@H](O)C(C)(C)[C@@H]5CC[C@]43C)[C@@H]2C1,–,–,27.5 µM,24.4 µM,23.5 µM,25.3 µM,23.4 µM,34.9 µM,27.5 µM,22.1 µM,25.5 µM,22.1 µM,26.1 µM,20.5 µM,22.8 µM,19.4 µM,16.1 µM,26.1 µM
